Screening results from PubChem.
In the library only some 3.7% were active in any assay of this set; here they are far more common.
MT stabilizer = microtubule stabilizers in HeLa cells. % tubulin-high responders, % at 10 µM. AID 2205. 200,000 tested, 0.83% active. HeLa tubulin immunostaining HCS, 24 h; share of cells brighter than vehicle mean+2SD;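 active = plate Z-score above 3 for both tubulin-high and condensed-nucleus cell shares, with cell loss under 80%, at 10 µM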;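 note: anti alpha tubulin signal scored within the nucleus-defined area of each cell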
b-catenin transl = alters nuclear translocation of beta-catenin in HeLa cells | immunofluorescence imaging | nuclear translocation activity, % at 5 µM | 190,000 tested, 0.3% active;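 active = nuclear translocation activity above 50% at 5 µM, with a well cell count of 50 or more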;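 note: per-cell ratio of nuclear to cytoplasmic median beta-catenin stain intensity; plate controls were DMSO negative control for no effect and GSK-3 inhibitor IX positive control for full effect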
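Test system: human HeLa cells, endogenous beta-catenin. Times: 24 h compound exposure, 37°C. Measured by: beta-catenin immunofluorescence imaging with DAPI.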
KCC2 mod = modulates chloride dependent transport by human KCC2; B-score of Tl+ flux slope (higher = more flux/activation; lower = inhibition) at 10 µM; 190,000 tested, 2.2% active; KCC2 cells, thallium flux FluoZin-2 fluorescence; AID 1456; Q9H2X9;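 active = thallium flux slope and its plate-corrected score both differing from the plate sample mean at a set confidence after two filtering rounds, in either direction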;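 note: slope of fluorescence scaled to starting intensity during 10 to 20 s after thallium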
DTT redox prof = compounds producing H2O2 with reducing agent – biochemical, NIH compound library profiling, artefact control for MLSCN library redox annotation, primary screen; DTT-dependent redox cycling H2O2, phenol red/HRP absorbance; 100% = 100 µM peroxide control, 0% = buffer; AID 878; activation, % at 10 µM; 200,000 tested, 0.03% active;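 active = activation of at least 50% relative to the plate's high and low controls in the primary single-dose screen; inactive = activation below 50%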;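 note: compound incubated with DTT at 0.8 mM final as the reducing agent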
ROMK mod = modulates human ROMK potassium channel activity. P48048. Tet-inducible ROMK, thallium flux fluorescence; actives lie on both sides. B-score at 10 µM. 130,000 tested, 2% active;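 active = signal ratio slope over the read window, or its plate-corrected B-score, at least 3 SD from the plate mean, either direction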;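 note: B-score of the F/F0 ratio slope over 7 to 12 s after thallium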
Target sequence (P48048 whole entry, looked up): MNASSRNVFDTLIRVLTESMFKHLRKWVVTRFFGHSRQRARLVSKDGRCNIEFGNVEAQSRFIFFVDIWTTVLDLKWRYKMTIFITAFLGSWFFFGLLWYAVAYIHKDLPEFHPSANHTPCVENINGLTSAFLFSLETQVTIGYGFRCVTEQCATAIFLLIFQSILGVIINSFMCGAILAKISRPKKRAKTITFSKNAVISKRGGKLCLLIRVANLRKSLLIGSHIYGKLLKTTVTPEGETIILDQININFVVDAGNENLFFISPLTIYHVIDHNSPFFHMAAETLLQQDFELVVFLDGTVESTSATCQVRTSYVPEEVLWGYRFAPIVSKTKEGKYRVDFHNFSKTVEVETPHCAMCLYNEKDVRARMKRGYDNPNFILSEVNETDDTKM
* marks the source's active call; other numbers are inactive results; / = no result given.

SMILES | MT stabilizer | b-catenin transl | KCC2 mod | DTT redox prof | ROMK mod
COc1cccc(OCc2nc3ncc(Br)cc3[nH]2)c1 | 35.6* | 0.7 | 1.1 | 1.1 | 3.34
N#CC1=C(N)Oc2cc3c(cc2C1c1ccc(Cl)cc1)OCO3 (configuration not stated) | 6.2 | 1.8 | -0.389 | 9.5 | 0.00718
COC(=O)c1ccc(C)c(NC(=O)c2c(-c3ccccc3)noc2C)c1 | 4.4 | -4.4 | / | -2.1 | 0.816
COc1cccc(C(=O)NNC2OC(CO)C(O)C2O)c1 (configuration not stated) | 3.2 | 5.1 | / | -1.1 | -0.00908
O=C(Cc1cc(C(=O)O)c2ccccc2n1)Nc1ccccc1 | 1.9 | -1.6 | 0.193 | -0.4 | 0.816
O=C(NN=c1c(=O)c2ccccc2c1=O)c1ccccc1 | 2.6 | -0.8 | 8.65* | -7.6 | 0.196
Cc1cccc(CN2C(=O)N/C(=C/c3ccc(C)s3)C2=O)c1 | 53.4* | 66.8* | 0.0317 | -17.6 | /
CCN1CC=C2C(C#N)=C(N)C(C#N)(C#N)C(c3cc(Cl)ccc3Cl)C2C1 (configuration not stated) | 5.2 | 1.4 | -0.723 | 1.7 | -4.81*
CCOc1ccc(S(=O)(=O)N(C)C)cc1-c1nc2c(C(C)(C)C)nn(C)c2c(=O)[nH]1 | 1.2 | 0.6 | / | 0.1 | -1.82
O=C(Nc1ccc(F)cc1)N1CCN(C/C=C/c2ccccc2)CC1 | 4.1 | 2.7 | 0.686 | 1.5 | /
O=C(NC(=S)N(CCc1ccccc1)CCc1ccccc1)c1ccco1 | 3.7 | 0.5 | 44.5* | 0.6 | /
CCOc1ccc(NC(=O)/C=C/c2ccccc2)c([N+](=O)[O-])c1 | 24.2* | 9.8 | 1.2 | 2.4 | 0.419
O=C(c1ccc(CS(=O)(=O)c2c(Cl)cccc2Cl)o1)N1CCCC1 | 1.9 | / | -3.31 | -0.5 | /
CCS(=O)(=O)N1CCN(c2ccc([N+](=O)[O-])c(NCC3CCCO3)c2)CC1 (configuration not stated) | 3.6 | -3.3 | -0.981 | 1.9 | 1.42
Cc1ccc(C(=O)N/C(=C\c2ccccc2)C(=O)NCc2cccnc2)cc1 | 3.0 | -0.9 | -0.513 | -1.6 | -1.49
O=C(Nc1cccn(Cc2c(F)cccc2Cl)c1=O)NC1CCCCC1 | 16.9* | -0.7 | -0.428 | -2.8 | 2.43
CC(C)c1ccc2c(c1)[C@H]1OCC[C@H]1[C@@H](c1cccs1)N2 | 19.7* | 36.3 | -3.6 | 0.0 | 0.381
Nc1cc2c(cc1[N+](=O)[O-])OCCOCCOCCO2 | 3.4 | 2.3 | / | -0.6 | /
CC1CCN(c2ccc(NC(=S)NC(=O)c3ccco3)cc2)CC1 | 1.1 | -0.8 | 25.3* | -3.4 | /
CC(C)c1ccc(C2C3=C(COC3=O)Nc3cc4c(cc32)OCO4)cc1 (configuration not stated) | 4.7 | 73.7* | 0.0984 | -1.1 | -0.89
O=C(c1cccc(S(=O)(=O)N2CCCC2)c1)N1CCN(c2ccccc2)CC1 | 17.8* | / | -0.132 | 2.0 | /
Cc1cc(NCCN2CCOCC2)n2ncc(-c3ccc(Cl)cc3)c2n1 | 2.9 | / | 4.85* | 16.9 | 0.119
CCC(C)c1ccc(NC(=O)C2CCCN(c3ncccn3)C2)cc1 (configuration not stated) | 35.7* | 1.9 | -1.51 | -0.1 | 2.26
N#Cc1ccc(-c2cccs2)nc1SCc1cccnc1 | / | 135.1* | -0.00165 | / | /
O=C(Nc1ccncc1)C1CCCN(S(=O)(=O)c2cccc3cccnc23)C1 (configuration not stated) | 21.8* | 88.4* | 0.618 | -0.6 | /
SMILES | MT stabilizer | b-catenin transl | KCC2 mod | DTT redox prof | ROMK mod
CN(C)c1ccc(/C=N/OC(=O)Nc2ccccc2Cl)cc1 | 31.0* | 0.4 | 0.294 | -0.2 | 1.87
CC1=NOC(=O)/C1=C/c1ccc(-c2ccc(Cl)cc2)o1 | 1.3 | 30.2 | / | 6.2 | -2.72*
CCOC(=O)C1=C(N)Oc2c(oc(CO)cc2=O)C1c1ccccc1 (configuration not stated) | 2.8 | -1.8 | -0.826 | -0.7 | -0.398
COc1ccccc1OCC(=O)NNC(=O)C(=O)N1CCCC1 | 5.0 | 0.8 | 0.0112 | 0.4 | /
COC(=O)c1sc2ccccc2c1-n1cccc1C(=O)C(=O)Nc1ccc(OC)cc1 | 21.9* | / | 1.12 | -3.9 | /
CCn1nc(C)c(CNC(=O)CC2C(=O)NCCN2CC(C)(C)C)c1C (configuration not stated) | 1.5 | 1.3 | 0.76 | 0.0 | 0.14
Cc1ccc(/C=N/NC(=O)C2CC(=O)N(c3ccccc3)C2)s1 (configuration not stated) | 8.7 | 57.1* | -0.0184 | 0.2 | /
CCOc1ccc(-c2nnn(CC(=O)c3cc(OC)ccc3OC)n2)cc1 | 50.2* | 0.9 | / | 0.0 | 1.45
CN(c1ccccc1)S(=O)(=O)c1ccc(NC(=S)NC(=O)c2ccccc2)cc1 | 2.7 | -0.8 | 3.05* | 0.0 | /
C=CCN=C1SC(C)(C)C(=O)N1S(=O)(=O)c1ccc(C)cc1 | 4.9 | 0.0 | 0.104 | -0.6 | -1.21
CCN(Cc1cc(OC)c(OC)c(OC)c1)C(=S)Nc1cccc(SC)c1 | / | -0.5 | / | / | /
Cc1ccc(OCC(=O)NC(=S)Nc2cccc(C)n2)cc1 | 2.7 | -0.5 | 8.41* | -0.8 | 0.245
Cc1cccc(C)c1NC(=S)NC(=O)c1ccc(Br)o1 | 2.4 | 1.7 | 192* | 0.9 | 2.11*
COc1ccc(NC(=S)N2CCCC2)c(OC)c1 | 1.4 | -5.4 | 0.00699 | 0.3 | -0.138
CCOc1ccccc1NC(=O)C1=C(C)NC(=S)NC1c1cccs1 (configuration not stated) | 7.3 | -3.5 | 0.142 | -0.1 | -0.653
CCOC(=O)N1CCC(NC(=O)Cn2ncc3c4ccccc4n(C)c3c2=O)CC1 | 4.0 | -2.3 | -2.59* | 0.3 | /
O=C(NNC(=O)c1cccc(O)c1)Nc1ccc([N+](=O)[O-])cc1 | 3.8 | 0.0 | 0.412 | 1.5 | 1.69
COC(=O)CSc1nnc(CNC(=O)c2cc(OC)cc(OC)c2)n1-c1ccc(F)cc1 | 1.8 | 1.0 | -1.72 | 0.0 | 0.361
CC(C)c1cc(C(=O)N/N=C/c2cccnc2)n[nH]1 | 2.2 | -0.9 | -1.31 | 0.4 | /
COc1ccc(OC)c(C(C)NC(=O)c2ccco2)c1 (configuration not stated) | 25.9* | 2.7 | / | 0.0 | 1.1
COc1cc([N+](=O)[O-])cc2sc(NC(C)=O)nc12 | / | 0.9 | 0.799 | / | /
COc1ccc(C)cc1NC(=O)C(=O)NNC(=O)c1ccco1 | 1.5 | 0.0 | 21* | -2.0 | /
Clc1ccc(CNCc2cccs2)c(Cl)c1 | 2.3 | / | 0.248 | 0.0 | 0.241
O=C(NC(=S)Nc1ccc(N2CCCCC2)cc1)c1ccco1 | 1.3 | / | 71.8* | 1.6 | /
CC1C/C(=N\NC(=S)NC(C)C)CC(C)(C)C1 (configuration not stated) | 1.7 | -1.2 | / | 0.1 | -0.927
Cc1c(C)c(C)c(CO/N=C/c2cccs2)c(C)c1C | / | -1.1 | / | / | /
CC(=O)NC1(c2ccccc2)CCN(c2cc(C)nc(-c3ccccc3)n2)CC1 | 2.4 | -0.5 | -0.908 | 0.3 | -1.62
Cc1nc2ccccc2c(=O)n1NC(=O)Cc1ccc([N+](=O)[O-])cc1 | 2.2 | 3.2 | -0.183 | 0.5 | -2.73
